Results reported in ChEMBL document CHEMBL1133480, “Rational design, synthesis, and biological activity of benzoxazinones as novel factor Xa inhibitors” (J Med Chem, 2000).

Tests used:
[1] = biological target: Coagulation factor X (Homo sapiens, UniProt P00742); assay: In vitro inhibition of coagulation factor Xa.
How it was run: (§1)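 Enzyme was preincubated 1 h at room temperature with inhibitor across 14 concentrations (1 nM–100 μM final). A405 was read kinetically over 10 min at 37 °C. Percent inhibition came from the linear progress-curve slopes, typically in duplicate.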

[2] = biological target: T1, Plasminogen (Homo sapiens, UniProt P00747); assay: Inhibition of plasmin at 100 uM
T1 sequence (P00747 97-580 limits assumed): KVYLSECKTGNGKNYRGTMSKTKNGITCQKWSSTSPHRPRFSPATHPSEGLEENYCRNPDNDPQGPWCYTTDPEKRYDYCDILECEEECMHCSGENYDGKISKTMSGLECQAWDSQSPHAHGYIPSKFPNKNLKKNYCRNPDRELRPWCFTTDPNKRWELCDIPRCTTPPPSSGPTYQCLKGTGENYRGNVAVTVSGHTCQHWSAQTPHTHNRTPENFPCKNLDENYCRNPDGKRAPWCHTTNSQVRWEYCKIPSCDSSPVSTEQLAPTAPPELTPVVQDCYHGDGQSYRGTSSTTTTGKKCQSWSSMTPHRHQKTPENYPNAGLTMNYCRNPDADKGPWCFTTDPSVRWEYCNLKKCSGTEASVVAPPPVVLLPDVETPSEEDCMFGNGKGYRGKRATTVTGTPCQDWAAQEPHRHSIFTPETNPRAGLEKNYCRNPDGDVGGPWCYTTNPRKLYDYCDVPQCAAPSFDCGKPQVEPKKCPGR
T1 sequence (P00747 581-810 limits assumed): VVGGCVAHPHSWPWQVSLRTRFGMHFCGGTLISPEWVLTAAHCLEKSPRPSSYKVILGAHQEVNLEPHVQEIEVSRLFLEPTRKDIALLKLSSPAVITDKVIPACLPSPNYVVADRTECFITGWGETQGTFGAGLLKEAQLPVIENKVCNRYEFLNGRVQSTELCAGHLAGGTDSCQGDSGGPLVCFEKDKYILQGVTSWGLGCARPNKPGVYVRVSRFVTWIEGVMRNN

[3] = biological target: T2, Prothrombin (Homo sapiens, UniProt P00734); assay: Inhibition of thrombin at 100 uM
[4] = biological target: T3, Serine protease 1 (Homo sapiens, UniProt P07477); assay: In vitro inhibitory activity against trypsin at 100 uM
T3 sequence (P07477 whole entry): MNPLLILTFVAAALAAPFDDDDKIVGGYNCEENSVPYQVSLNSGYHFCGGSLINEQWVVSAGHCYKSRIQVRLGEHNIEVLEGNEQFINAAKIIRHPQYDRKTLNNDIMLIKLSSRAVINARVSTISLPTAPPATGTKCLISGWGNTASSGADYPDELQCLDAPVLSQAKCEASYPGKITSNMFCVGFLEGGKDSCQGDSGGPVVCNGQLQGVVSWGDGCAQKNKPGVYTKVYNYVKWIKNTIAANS

[5] = biological target: T3, Serine protease 1; assay: In vitro inhibitory activity against trypsin; how it was run: as §1
[6] = biological target: T1, Plasminogen; assay: Compound was tested for in vitro inhibitory activity against plasmin; how it was run: as §1
[7] = biological target: T2, Prothrombin; assay: Compound was tested for in vitro inhibitory activity against thrombin at 100 uM
[8] = biological target: T2, Prothrombin; assay: Inhibition of thrombin; how it was run: as §1
[9] = biological target: T1, Plasminogen; assay: Compound was tested for in vitro inhibitory activity against plasmin at 100 uM

Sequence of Coagulation factor X (P00742 41-179 limits assumed): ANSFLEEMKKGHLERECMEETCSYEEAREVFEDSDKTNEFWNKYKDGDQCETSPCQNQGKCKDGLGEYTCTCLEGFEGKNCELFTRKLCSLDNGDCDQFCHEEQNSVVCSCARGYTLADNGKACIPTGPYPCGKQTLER
Sequence of Coagulation factor X (P00742 235-488 limits assumed): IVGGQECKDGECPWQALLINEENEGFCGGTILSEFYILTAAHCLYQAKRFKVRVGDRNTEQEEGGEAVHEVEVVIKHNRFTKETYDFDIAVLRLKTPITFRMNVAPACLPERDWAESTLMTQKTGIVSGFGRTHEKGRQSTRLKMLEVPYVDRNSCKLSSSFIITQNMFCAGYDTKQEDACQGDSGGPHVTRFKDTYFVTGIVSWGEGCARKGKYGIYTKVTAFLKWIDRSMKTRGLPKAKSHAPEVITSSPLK

Row | SMILES | IC50 [1] [nM] | inhibition [2] [%] | inhibition [3] [%] | inhibition [4] [%] | IC50 [5] [nM] | IC50 [6] [nM] | inhibition [7] [%] | IC50 [8] [nM] | inhibition [9] [%]
1 | CC1CCCC(C)N1CCCCCN1C(=O)C(c2cccc(CN)c2)Oc2ccccc21 (centres undefined) | 840 | – | – | – | 7800 | 25000 | 64 | – | –
2 | CC1CCCC(C)N1CCCCCN1C(=O)C(c2ccc(C(=N)S)cc2)Oc2ccccc21 (centres undefined) | 34000 | 44 | 32 | 7.8 | – | – | – | – | –
3 | CC1CCCC(C)N1CCCCCN1C(=O)C(c2cccc(C(N)=NN3CCOCC3)c2)Oc2ccccc21 (centres undefined) | 1500 | – | – | – | – | – | – | – | –
4 | C/N=C(/N)c1cccc(C2Oc3ccccc3N(CCCCCN3C(C)CCCC3C)C2=O)c1 (centres undefined) | – | – | 68 | 32 | – | – | – | – | 32
5 | N=C(N)c1cccc(C2Oc3ccccc3N(CCCCCN)C2=O)c1 (centres undefined) | 6300 | – | 60 | – | 4300 | – | – | – | 64
6 | CC1CCCC(C)N1CCCCCN1C(=O)C(c2ccc(Cl)c(Cl)c2)Oc2ccccc21 (centres undefined) | 26000 | 25 | 47 | 14 | – | – | – | – | –
7 | CC1CCC(C)N1CCCCCN1C(=O)C(c2cccc(C(=N)N)c2)Oc2ccccc21 (centres undefined) | 48 | – | – | – | 760 | – | – | 910 | 85
8 | CC1CCCC(C)N1CCCCCN1C(=O)C(c2cccc(C(=N)S)c2)Oc2ccccc21 (centres undefined) | – | 29 | 20 | 5.2 | – | – | – | – | –
9 | CNC(=N)c1cccc(C2Oc3ccccc3N(CCCCCN3C(C)CCCC3C)C2=O)c1 (centres undefined) | 2800 | – | – | – | – | – | – | – | –

The remaining lines, values ahead:

Row | IC50 [1] [nM] | inhibition [2] [%] | inhibition [3] [%] | inhibition [4] [%] | IC50 [5] [nM] | IC50 [6] [nM] | inhibition [7] [%] | IC50 [8] [nM] | inhibition [9] [%] | SMILES
10 | 4900 | 19 | 29 | 2.3 | – | – | – | – | – | COc1ccc(C2Oc3ccccc3N(CCCCCN3C(C)CCCC3C)C2=O)cc1 (centres undefined)
11 | 7900 | 80 | – | – | 13000 | – | – | 1700 | – | CC1CCCC(C)N1CCCCCN1C(=O)C(c2ccc(C(=N)N)cc2)Oc2ccccc21 (centres undefined)
12 | 12 | – | – | – | 300 | 38000 | – | 1100 | – | CC1CCCC(C)N1CCCCN1C(=O)C(c2cccc(C(=N)N)c2)Oc2ccccc21 (centres undefined)
13 | 240 | – | – | – | 1100 | – | – | 2200 | 70 | N=C(N)c1cccc(C2Oc3ccccc3N(CCCCCN3CCOCC3)C2=O)c1 (centres undefined)
